Source: ChEMBL document CHEMBL1137629, “Antiproliferative effect of dihydroxyacetone on Trypanosoma brucei bloodstream forms: cell cycle progression, subcellular alterations, and cell death” (Antimicrob Agents Chemother, 2007)
Calls of active or inactive are those of the source. No cut-off for these calls is given here.

Assays:
Trypanosoma brucei [1] = assay: Induction of apoptosis-like programmed cell death in Trypanosoma brucei bloodstream form assessed as phosphatidylserine exposure in outer leaflet of plasma membrane at 1 mM after 24 hrs by V-Fluos staining staining; format: functional
In short: (§1)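 After 24 h DHA exposure of axenic bloodstream-form T. brucei MITat 1.2 (EATRO 427; 37°C, 5% CO₂), cells were washed in HEPES buffer (10 mM, pH 7.4, 140 mM NaCl, 5 mM CaCl₂). They were then stained with annexin V-Fluos for 15 min at 4°C and analysed by flow cytometry.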

Trypanosoma brucei [2] = assay: Effect on morphological changes in Trypanosoma brucei bloodstream form assessed as disorder of mitochondrion structure at 3 mM after 24 hrs by transmission electron microscopy; format: functional, organism-based
In short: (§2)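 Parasites exposed 24 h to 3 mM DHA. 10⁸ cells fixed 1 h at 4°C in 2% glutaraldehyde in 0.2 M sodium cacodylate with 0.12 M sucrose, held overnight in buffer, postfixed in 1.5% osmium tetroxide and stained with 0.5% uranyl acetate. Dehydrated in ethanol, cleared in propylene oxide, embedded in Agar 100. Sections stained with 5% uranyl acetate and 0.4% lead citrate for TEM. Rapamycin (5 μM) served as the autophagy positive control.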

Trypanosoma brucei [3] = assay: Effect on morphological changes in Trypanosoma brucei bloodstream form assessed as presence of more than one flagellum at 3 mM after 24 hrs by transmission electron microscopy; format: functional, organism-based; in short: as §2
Trypanosoma brucei [4] = assay: Effect on cell cycle of Trypanosoma brucei bloodstream form assessed as induction of necrosis at 1 mM after 24 hrs using propidium iodide staining by FACS analysis; format: functional
In short: (§3)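 Bloodstream forms exposed 24 h at 37°C, 5% CO₂. Cells at 2 × 10⁶/ml incubated 10 min with propidium iodide (5 μg/ml), and uptake read by flow cytometry as a measure of membrane integrity. Digitonin (6 μM) served as the necrosis positive control.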

Trypanosoma brucei [5] = assay: Trypanocidal activity against Trypanosoma brucei bloodstream form assessed as cell death at 1 mM after 40 mins by spectrophotometry; format: functional, organism-based
Trypanosoma brucei [6] = assay: Effect on morphological changes in Trypanosoma brucei bloodstream form assessed as presence of more than one flagellum after 24 hrs using DAPI staining by phase-contrast microscopy; format: functional, organism-based
In short: (§4)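 Bloodstream forms (MITat 1.2, EATRO 427) grown 24 h with or without DHA. Aliquots washed twice in PBS, resuspended, placed on slides and fixed with methanol. Stained 5 min with DAPI (0.1 μg/ml final), then washed. Phase-contrast and fluorescence images scored for nucleus/kinetoplast numbers (1N1K, 1N2K, 2N2K, 2N1K, abnormal). n = 4, Student's t test, SD.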

Trypanosoma brucei [7] = assay: Induction of apoptosis-like programmed cell death in Trypanosoma brucei bloodstream form assessed as increase in intracellular reactive oxygen species production at 2 mM after 24 hrs by FACS analysis; format: functional
In short: (§5)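 Bloodstream-form T. brucei MITat 1.2 (VSG 221, strain EATRO 427) were grown axenically at 37°C, 5% CO₂ and exposed to DHA for 24 h. Control and treated cells were then loaded with 10 μM dichlorofluorescein diacetate for 1 h at 37°C. Intracellular fluorescence intensity was read by flow cytometry.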

Trypanosoma brucei [8] = assay: Effect on morphological changes in Trypanosoma brucei bloodstream form assessed as increase in cell size at 5 mM after 20 hrs by scanning electron microscopy; format: functional, organism-based
In short: (§6)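 Cells grown 20 h with 5 mM DHA. Fixed and stained as for TEM (glutaraldehyde, osmium tetroxide, uranyl acetate), then dehydrated through 50, 75, 95 and 100% ethanol. Critical-point dried and gold-palladium sputter-coated for scanning electron microscopy.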

Trypanosoma brucei [9] = assay: Effect on cell cycle of Trypanosoma brucei bloodstream form assessed as increase in cells with two nuclei and one kinetoplast at 1 to 3 mM using DAPI staining by phase-contrast microscopy; format: functional, organism-based; in short: as §4
Trypanosoma brucei [10] = assay: Effect on cell cycle of Trypanosoma brucei bloodstream form assessed as induction of necrosis at 3 mM after 24 hrs using propidium iodide staining by FACS analysis; format: functional; in short: as §3
Trypanosoma brucei [11] = assay: Effect on cell cycle of Trypanosoma brucei bloodstream form assessed as DNA content at 3 mM after 24 hrs using propidium iodide staining by FACS analysis; format: functional
In short: (§7)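 T. brucei bloodstream forms (MITat 1.2, strain EATRO 427), axenic culture at 37°C, 5% CO₂. Treated 24 h. At least 5 × 10⁵ cells washed in PBS, lysed hypotonically 30 min at room temperature in 10 mM phosphate buffer pH 7.4 with 6 μM digitonin. Nuclei stained with propidium iodide (10 μg/ml final) and analysed by flow cytometry for G₁/S/G₂ distribution and degraded DNA.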

Trypanosoma brucei [12] = assay: Effect on morphological changes in Trypanosoma brucei bloodstream form assessed as presence of atypical combination of number of nucleus at 5 mM after 20 hrs by scanning electron microscopy; format: functional, organism-based; in short: as §6
Trypanosoma brucei [13] = assay: Trypanocidal activity against Trypanosoma brucei bloodstream form assessed as decrease in cell viability at 1 mM up to 40 mins by spectrophotometry; format: functional, organism-based
In short: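 Viability as a carbon source. Bloodstream forms incubated in basic medium lacking glucose and serum: unsupplemented, with 1 mM glucose, or with 1 mM DHA. Cell density and motility followed over time. Triplicate, SD.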

Trypanosoma brucei [14] = assay: Effect on morphological changes in Trypanosoma brucei bloodstream form assessed as dilation of mitochondrion membrane at 3 mM after 24 hrs by transmission electron microscopy; format: functional, organism-based; in short: as §2
Trypanosoma brucei [15] = assay: Induction of apoptosis-like programmed cell death in Trypanosoma brucei bloodstream form assessed as phosphatidylserine exposure in outer leaflet of plasma membrane at 2 mM after 24 hrs by V-Fluos staining staining; format: functional; in short: as §1
Trypanosoma brucei [16] = assay: Effect on cell cycle of Trypanosoma brucei bloodstream form assessed as induction of necrosis at 4 mM after 24 hrs using propidium iodide staining by FACS analysis; format: functional; in short: as §3
Trypanosoma brucei [17] = assay: Induction of apoptosis-like programmed cell death in Trypanosoma brucei bloodstream form assessed as increase in intracellular reactive oxygen species production at 3 mM after 24 hrs by FACS analysis; format: functional; in short: as §5
Trypanosoma brucei [18] = assay: Effect on morphological changes in Trypanosoma brucei bloodstream form assessed as presence of one or two nucleus at 3 mM after 24 hrs by transmission electron microscopy; format: functional, organism-based; in short: as §2
Trypanosoma brucei [19] = assay: Trypanocidal activity against Trypanosoma brucei bloodstream form assessed as cell death at 1 mM by spectrophotometry in presence of 1 mM glucose; format: functional, organism-based
Trypanosoma brucei [20] = assay: Effect on morphological changes in Trypanosoma brucei bloodstream form assessed as presence of kinetoplast at 5 mM after 20 hrs by scanning electron microscopy; format: functional, organism-based; in short: as §6
Trypanosoma brucei [21] = assay: Trypanocidal activity against Trypanosoma brucei bloodstream form assessed as decrease in cell density after 24 hrs by spectrophotometry; format: functional, organism-based
In short: (§8)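 Proliferation measured in complete medium (33 mM glucose, 15% serum) with a range of DHA concentrations. Cell density followed over 24 h. Triplicate, SD.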

Trypanosoma brucei [22] = assay: Effect on cell cycle of Trypanosoma brucei bloodstream form assessed as increase in cells with two nuclei and two kinetoplasts at 1 to 3 mM using DAPI staining by phase-contrast microscopy; format: functional, organism-based; in short: as §4
Trypanosoma brucei [23] = assay: Effect on morphological changes in Trypanosoma brucei bloodstream form assessed as presence of myelin-like structures at 3 mM after 24 hrs by transmission electron microscopy; format: functional, organism-based; in short: as §2
Trypanosoma brucei [24] = assay: Effect on cell cycle of Trypanosoma brucei bloodstream form assessed as DNA content at 1 mM after 24 hrs using propidium iodide staining by FACS analysis; format: functional; in short: as §7
Trypanosoma brucei [25] = assay: Trypanocidal activity against Trypanosoma brucei bloodstream form at 5 mM up to 24 hrs by spectrophotometry; format: functional; in short: as §8
Trypanosoma brucei [26] = assay: Induction of apoptosis-like programmed cell death in Trypanosoma brucei bloodstream form assessed as increase in intracellular reactive oxygen species production at 5 uM after 24 hrs by FACS analysis; format: functional

In the case of `O=C(CO)CO` [DIHYDROXYACETONE], the Activity (Trypanosoma brucei [1]) is reported as 6.3%, the Activity (Trypanosoma brucei [2]) is reported as “Active” and the Activity (Trypanosoma brucei [3]) is reported as “Active”. The Activity (Trypanosoma brucei [4]) was 4%, the Activity (Trypanosoma brucei [5]) was “Active” and the Activity (Trypanosoma brucei [6]) was “Dose-dependent effect”. For the same compound, the Activity (Trypanosoma brucei [7]) was 10.6%, the Activity (Trypanosoma brucei [8]) was “inactive” and the Activity (Trypanosoma brucei [9]) was “Active”. The Activity (Trypanosoma brucei [10]) was 9.9%, the Activity (Trypanosoma brucei [11]) was 8% and the Activity (Trypanosoma brucei [12]) was “inactive”. The Activity (Trypanosoma brucei [13]) was “inactive”, the Activity (Trypanosoma brucei [14]) was “Active” and the Activity (Trypanosoma brucei [15]) was 10.1%. For the same compound, the Activity (Trypanosoma brucei [16]) was 12.9%, the Activity (Trypanosoma brucei [17]) was 14.4% and the Activity (Trypanosoma brucei [18]) was “Active”. For the same compound, the Activity (Trypanosoma brucei [19]) was “inactive”, the Activity (Trypanosoma brucei [20]) was “inactive” and the Activity (Trypanosoma brucei [21]) was “Dose-dependent effect”. For the same compound, the Activity (Trypanosoma brucei [22]) was “Active”, the Activity (Trypanosoma brucei [23]) was “Active” and the Activity (Trypanosoma brucei [24]) was 4.5%. The Activity (Trypanosoma brucei [25]) was 100% and the Activity (Trypanosoma brucei [26]) was 33.6%.
